Data on one molecule can be found in ChEMBL document CHEMBL1140405, “6-Acylamino-2-aminoquinolines as potent melanin-concentrating hormone 1 receptor antagonists. Identification, structure-activity relationship, and investigation of binding mode” (J Med Chem, 2005).

For assay [1], the target named is Sodium-dependent dopamine transporter (Homo sapiens, UniProt Q01959). The assay can be described thus: Inhibitory concentration against dopamine transporter.
For assay [2], the target named is T1, Adrenergic receptor alpha-2 (Homo sapiens, UniProt P08913+P18825+P18089).
T1 sequence (P08913 whole entry): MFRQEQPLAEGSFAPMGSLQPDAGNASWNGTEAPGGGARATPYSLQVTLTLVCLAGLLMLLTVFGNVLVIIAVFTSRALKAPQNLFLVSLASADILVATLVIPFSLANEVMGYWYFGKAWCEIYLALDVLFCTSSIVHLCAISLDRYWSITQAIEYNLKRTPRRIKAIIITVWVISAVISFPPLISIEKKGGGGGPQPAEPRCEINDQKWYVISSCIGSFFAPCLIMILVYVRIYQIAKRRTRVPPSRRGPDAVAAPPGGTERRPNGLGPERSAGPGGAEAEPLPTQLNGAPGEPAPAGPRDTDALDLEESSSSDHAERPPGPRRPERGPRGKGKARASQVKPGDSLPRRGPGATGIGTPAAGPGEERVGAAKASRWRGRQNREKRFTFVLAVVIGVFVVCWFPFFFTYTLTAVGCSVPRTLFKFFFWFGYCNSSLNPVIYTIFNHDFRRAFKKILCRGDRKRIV
T1 sequence (P18825 whole entry): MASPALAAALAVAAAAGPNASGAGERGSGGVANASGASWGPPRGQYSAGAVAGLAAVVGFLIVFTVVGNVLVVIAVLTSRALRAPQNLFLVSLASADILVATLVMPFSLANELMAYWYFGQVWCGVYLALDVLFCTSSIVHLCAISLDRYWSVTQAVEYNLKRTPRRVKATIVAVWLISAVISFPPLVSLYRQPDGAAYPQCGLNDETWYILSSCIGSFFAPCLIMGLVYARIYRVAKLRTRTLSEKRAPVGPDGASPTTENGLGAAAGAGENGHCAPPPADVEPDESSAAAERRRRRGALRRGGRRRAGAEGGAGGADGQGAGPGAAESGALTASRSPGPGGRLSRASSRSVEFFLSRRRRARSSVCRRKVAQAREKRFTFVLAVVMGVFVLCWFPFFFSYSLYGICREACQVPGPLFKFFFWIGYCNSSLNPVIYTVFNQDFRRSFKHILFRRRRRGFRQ
T1 sequence (P18089 whole entry): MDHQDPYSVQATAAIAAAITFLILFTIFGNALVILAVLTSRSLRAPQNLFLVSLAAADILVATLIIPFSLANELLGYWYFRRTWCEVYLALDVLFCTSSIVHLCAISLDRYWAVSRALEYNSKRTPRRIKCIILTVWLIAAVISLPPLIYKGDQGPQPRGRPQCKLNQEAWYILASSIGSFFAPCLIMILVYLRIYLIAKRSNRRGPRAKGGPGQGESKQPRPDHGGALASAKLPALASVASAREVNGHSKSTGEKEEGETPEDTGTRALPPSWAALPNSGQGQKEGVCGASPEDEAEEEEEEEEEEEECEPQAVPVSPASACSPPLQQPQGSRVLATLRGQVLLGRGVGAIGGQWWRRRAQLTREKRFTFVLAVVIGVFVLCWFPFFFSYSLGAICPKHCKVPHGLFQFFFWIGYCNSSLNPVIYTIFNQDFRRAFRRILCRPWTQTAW
The assay can be described thus: Inhibitory concentration against alpha-2 adrenergic receptor. It counts as protein assay.

Assay [3] addresses 5-hydroxytryptamine receptor 1B (Homo sapiens, UniProt P28222). The assay can be described thus: Inhibitory concentration against 5-hydroxytryptamine 1B receptor.
For assay [4], the target named is 5-hydroxytryptamine receptor 2A (Homo sapiens, UniProt P28223). Kind of assay: Inhibitory concentration against 5-hydroxytryptamine 2A receptor.
Sequence of 5-hydroxytryptamine receptor 2A (P28223 whole entry): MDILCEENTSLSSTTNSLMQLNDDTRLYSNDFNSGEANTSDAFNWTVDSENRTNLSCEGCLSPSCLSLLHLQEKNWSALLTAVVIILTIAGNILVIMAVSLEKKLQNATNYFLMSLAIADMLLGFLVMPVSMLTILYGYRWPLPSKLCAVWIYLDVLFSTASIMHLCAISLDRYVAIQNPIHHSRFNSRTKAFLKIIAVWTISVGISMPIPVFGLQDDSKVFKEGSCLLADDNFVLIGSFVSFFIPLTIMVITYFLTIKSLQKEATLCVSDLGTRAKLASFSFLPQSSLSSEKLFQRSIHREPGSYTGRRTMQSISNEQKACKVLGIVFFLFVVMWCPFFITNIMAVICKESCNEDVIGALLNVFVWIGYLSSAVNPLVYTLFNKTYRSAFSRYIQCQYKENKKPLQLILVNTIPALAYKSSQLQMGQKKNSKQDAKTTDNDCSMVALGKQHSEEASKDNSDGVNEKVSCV
Assay [5] has as its target T2, Muscarinic acetylcholine receptor M1 (Homo sapiens, UniProt P11229).
T2 sequence (P11229 whole entry): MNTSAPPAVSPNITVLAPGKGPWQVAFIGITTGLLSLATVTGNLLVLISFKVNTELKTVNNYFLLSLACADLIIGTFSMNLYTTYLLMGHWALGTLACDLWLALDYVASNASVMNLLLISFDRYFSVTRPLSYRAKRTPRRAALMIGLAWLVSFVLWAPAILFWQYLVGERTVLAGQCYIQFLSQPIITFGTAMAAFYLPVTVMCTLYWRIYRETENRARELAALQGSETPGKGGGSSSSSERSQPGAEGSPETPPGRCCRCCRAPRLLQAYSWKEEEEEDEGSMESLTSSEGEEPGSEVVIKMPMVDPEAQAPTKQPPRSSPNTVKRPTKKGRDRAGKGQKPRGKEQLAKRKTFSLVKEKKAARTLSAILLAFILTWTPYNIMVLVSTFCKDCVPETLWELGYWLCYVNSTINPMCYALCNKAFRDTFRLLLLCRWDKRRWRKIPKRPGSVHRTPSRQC
Kind of assay: Inhibitory concentration against muscarinic acetylcholine receptor M1.

The target in assay [6] is T3, Muscarinic acetylcholine receptor M2 (Homo sapiens, UniProt P08172).
T3 sequence (P08172 whole entry): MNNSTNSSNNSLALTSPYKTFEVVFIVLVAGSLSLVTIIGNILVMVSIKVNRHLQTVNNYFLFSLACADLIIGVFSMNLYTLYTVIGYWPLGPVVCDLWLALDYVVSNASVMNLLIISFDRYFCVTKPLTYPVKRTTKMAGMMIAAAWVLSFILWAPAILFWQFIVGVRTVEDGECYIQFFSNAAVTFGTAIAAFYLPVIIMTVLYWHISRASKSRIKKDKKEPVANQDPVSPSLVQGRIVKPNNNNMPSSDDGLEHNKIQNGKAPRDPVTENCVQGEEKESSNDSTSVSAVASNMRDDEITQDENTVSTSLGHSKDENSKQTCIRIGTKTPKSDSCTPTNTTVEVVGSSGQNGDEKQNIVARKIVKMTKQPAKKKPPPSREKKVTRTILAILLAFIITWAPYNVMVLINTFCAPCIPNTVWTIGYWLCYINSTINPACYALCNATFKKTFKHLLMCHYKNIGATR
The assay can be described thus: Inhibitory concentration against muscarinic acetylcholine receptor M2.

The target in the next assay is D(1A) dopamine receptor (Homo sapiens, UniProt P21728). The assay can be described thus: Inhibitory concentration against dopamine receptor D1.
Sequence of D(1A) dopamine receptor (P21728 whole entry): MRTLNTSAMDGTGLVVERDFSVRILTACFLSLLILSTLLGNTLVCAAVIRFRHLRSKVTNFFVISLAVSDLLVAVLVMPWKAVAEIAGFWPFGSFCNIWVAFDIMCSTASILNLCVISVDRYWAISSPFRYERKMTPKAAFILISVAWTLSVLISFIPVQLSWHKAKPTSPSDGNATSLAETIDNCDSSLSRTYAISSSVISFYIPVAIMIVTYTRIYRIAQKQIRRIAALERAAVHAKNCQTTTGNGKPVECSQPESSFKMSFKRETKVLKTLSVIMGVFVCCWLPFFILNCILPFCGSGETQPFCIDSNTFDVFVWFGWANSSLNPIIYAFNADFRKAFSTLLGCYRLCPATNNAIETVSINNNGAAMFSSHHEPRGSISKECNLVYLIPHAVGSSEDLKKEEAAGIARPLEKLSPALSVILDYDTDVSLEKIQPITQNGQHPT
In a further assay the target is D(3) dopamine receptor (Homo sapiens, UniProt P35462). The assay can be described thus: Inhibitory concentration against dopamine receptor D3.
Sequence of D(3) dopamine receptor (P35462 whole entry): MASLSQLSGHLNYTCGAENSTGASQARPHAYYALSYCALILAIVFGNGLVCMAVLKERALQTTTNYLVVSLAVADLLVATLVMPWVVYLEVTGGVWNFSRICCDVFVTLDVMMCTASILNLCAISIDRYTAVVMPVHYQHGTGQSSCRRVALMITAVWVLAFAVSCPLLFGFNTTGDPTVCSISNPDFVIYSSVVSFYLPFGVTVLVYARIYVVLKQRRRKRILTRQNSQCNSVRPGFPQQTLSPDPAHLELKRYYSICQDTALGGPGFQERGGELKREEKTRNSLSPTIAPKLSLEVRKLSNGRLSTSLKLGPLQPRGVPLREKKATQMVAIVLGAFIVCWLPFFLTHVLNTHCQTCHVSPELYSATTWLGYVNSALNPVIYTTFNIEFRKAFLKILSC
A further assay addresses Histamine H1 receptor (Homo sapiens, UniProt P35367). Kind of assay: Inhibitory concentration against Histamine H1 receptor.
A further assay addresses Histamine H2 receptor (Homo sapiens, UniProt P25021). Kind of assay: Inhibitory concentration against Histamine H2 receptor.
Assay [7] deals with T4, 5-hydroxytryptamine receptor 2C (Homo sapiens, UniProt P28335).
T4 sequence (P28335 whole entry): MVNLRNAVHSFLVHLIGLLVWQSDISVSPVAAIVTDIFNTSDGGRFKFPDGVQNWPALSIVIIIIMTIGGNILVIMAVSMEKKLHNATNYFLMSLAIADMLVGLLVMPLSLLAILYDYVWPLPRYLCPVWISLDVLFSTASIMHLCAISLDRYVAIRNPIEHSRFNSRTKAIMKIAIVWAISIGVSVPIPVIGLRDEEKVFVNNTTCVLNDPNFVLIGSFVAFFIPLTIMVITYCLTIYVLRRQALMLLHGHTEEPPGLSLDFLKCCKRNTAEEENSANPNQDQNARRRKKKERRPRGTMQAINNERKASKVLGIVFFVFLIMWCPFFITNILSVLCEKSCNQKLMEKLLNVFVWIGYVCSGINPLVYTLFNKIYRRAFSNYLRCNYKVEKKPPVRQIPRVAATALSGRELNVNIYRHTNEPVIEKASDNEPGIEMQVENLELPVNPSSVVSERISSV
The assay can be described thus: Inhibitory concentration against 5-hydroxytryptamine 2C receptor expressed in CHO-K1 cells using [3H]mesulergine. It counts as cell-based. The method, boiled down: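 SPA competition binding on purchased membranes from CHO-K1 cells expressing h5-HT2c (4 μg/well), with YSi-WGA beads (0.4 mg/well) and [3H]mesulergine tracer, across various test-compound concentrations. Buffer is 50 mM Tris pH 7.7, 50 mM MgCl2 and 0.1% pargyline. Nonspecific binding uses 1 μM cold mesulergine. IC50 is taken by nonlinear regression.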

Sequence of Histamine H2 receptor (P25021 whole entry): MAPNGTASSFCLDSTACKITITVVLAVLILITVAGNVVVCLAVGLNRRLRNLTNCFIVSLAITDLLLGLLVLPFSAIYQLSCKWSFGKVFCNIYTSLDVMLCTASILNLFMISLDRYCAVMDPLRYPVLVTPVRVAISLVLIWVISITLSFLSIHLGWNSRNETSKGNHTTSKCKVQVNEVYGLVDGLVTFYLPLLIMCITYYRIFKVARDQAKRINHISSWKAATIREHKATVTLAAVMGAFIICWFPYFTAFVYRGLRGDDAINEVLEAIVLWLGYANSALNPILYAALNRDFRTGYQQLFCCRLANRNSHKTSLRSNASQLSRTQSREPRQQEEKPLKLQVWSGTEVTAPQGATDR
Sequence of Sodium-dependent dopamine transporter (Q01959 whole entry): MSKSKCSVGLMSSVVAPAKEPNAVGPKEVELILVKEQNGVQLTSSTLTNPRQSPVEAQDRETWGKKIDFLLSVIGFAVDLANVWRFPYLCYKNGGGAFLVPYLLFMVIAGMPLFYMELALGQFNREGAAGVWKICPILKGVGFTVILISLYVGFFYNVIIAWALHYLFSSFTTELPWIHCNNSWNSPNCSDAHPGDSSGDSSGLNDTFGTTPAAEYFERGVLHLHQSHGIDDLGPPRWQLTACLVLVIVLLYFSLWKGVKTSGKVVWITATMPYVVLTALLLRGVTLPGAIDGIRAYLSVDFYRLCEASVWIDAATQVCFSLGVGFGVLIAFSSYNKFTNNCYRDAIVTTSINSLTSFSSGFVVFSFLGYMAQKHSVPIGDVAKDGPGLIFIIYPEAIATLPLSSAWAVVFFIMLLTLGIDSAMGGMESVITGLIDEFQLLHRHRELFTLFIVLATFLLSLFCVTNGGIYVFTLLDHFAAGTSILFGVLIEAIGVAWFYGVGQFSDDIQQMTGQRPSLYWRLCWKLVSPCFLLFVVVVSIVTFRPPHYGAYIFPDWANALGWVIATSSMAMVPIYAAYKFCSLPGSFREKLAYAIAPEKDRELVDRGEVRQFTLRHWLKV
Sequence of Histamine H1 receptor (P35367 whole entry): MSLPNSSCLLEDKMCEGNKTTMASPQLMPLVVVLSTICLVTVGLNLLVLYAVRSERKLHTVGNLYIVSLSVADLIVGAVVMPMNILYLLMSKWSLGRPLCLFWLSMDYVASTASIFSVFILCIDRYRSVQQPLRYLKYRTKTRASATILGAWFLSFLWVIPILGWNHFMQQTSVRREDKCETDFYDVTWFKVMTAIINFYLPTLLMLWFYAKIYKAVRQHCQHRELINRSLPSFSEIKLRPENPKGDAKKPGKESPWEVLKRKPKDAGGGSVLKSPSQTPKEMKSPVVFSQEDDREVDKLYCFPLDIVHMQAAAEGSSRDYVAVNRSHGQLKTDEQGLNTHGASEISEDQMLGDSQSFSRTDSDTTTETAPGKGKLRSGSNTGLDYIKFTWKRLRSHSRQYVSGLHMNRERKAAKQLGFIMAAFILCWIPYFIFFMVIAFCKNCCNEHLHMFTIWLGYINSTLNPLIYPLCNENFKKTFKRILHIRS
Sequence of 5-hydroxytryptamine receptor 1B (P28222 whole entry): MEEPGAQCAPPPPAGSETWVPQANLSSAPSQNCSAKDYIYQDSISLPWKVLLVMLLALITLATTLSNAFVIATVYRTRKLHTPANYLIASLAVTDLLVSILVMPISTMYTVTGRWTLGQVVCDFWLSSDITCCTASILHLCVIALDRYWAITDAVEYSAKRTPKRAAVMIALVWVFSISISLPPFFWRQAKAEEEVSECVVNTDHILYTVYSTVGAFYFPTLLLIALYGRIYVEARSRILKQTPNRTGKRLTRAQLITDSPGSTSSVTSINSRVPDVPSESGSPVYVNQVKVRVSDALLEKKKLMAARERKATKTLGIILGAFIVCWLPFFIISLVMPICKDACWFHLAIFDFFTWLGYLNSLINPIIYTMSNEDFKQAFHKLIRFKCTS

Broadly, the IC50 is the concentration that inhibits the measured activity by half. A high value points to lower potency. Regarding `Cc1cc(N(C)CCN(C)C)nc2ccc(NC(=O)/C=C/c3ccc(OC(F)(F)F)cc3)cc12`, the IC50 in [1] worked out at 10 µM; in assay [2] it was 1.3 µM; in assay [3] it was 0.8 µM; in [4], 1.9 µM; in [5], 1.3 µM; in [6], 0.48 µM. Also, the IC50 is 0.9 µM at D(1A) dopamine receptor; 2.3 µM against D(3) dopamine receptor; above 10 µM against Histamine H1 receptor; 0.86 µM against Histamine H2 receptor; 0.9 µM in assay [7].
